Results on 21 compounds are retold here after ChEMBL document CHEMBL1156827, “Benzimidazole derivatives as new serotonin 5-HT6 receptor antagonists. Molecular mechanisms of receptor inactivation” (J Med Chem, 2010).

Activity calls are given as the source filed them. The rule behind the calls is not given here.

Experiment [1] concerns the target T1, 5-hydroxytryptamine receptor 6 (Homo sapiens, UniProt P50406). The experiment is described as follows: Displacement of [3H]LSD from human 5HT6 receptor expressed in HEK293 cells by liquid scintillation counting. In kind it is cell-based. Summed up: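 Buffer: 50 mM Tris-HCl, 10 mM MgCl2, 0.5 mM EDTA, pH 7.4. Nonspecific binding was defined with 500 μM serotonin. Samples were filtered onto 0.5% PEI-soaked filters, washed with ice-cold Tris, and counted by scintillation. Screening was at 10^-6 M; six-point curves were run if displacement exceeded 50%. Ki by Cheng-Prusoff, 2-4 experiments.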

In experiment [2] the target is 5-hydroxytryptamine receptor 7 (Homo sapiens, UniProt P34969). The experiment is described as follows: Displacement of [3H]LSD from human 5HT7 receptor expressed in HEK293 cells by liquid scintillation counting. It counts as cell-based. Summed up: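 Purchased HEK-293 membranes expressing h5-HT7R were incubated with 3 nM [³H]LSD for 120 min at 27 °C. Buffer: 50 mM Tris-HCl, 10 mM MgSO4, 0.5 mM EDTA, pH 7.4. Nonspecific binding was defined with 25 μM clozapine. Samples were filtered onto 0.3% PEI-soaked filters, washed with ice-cold Tris, and counted by scintillation. Ki was derived from IC50 by Cheng-Prusoff.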
Background: In a radioligand displacement assay an active substance lowers the binding of a labelled ligand.

Experiment [3] addresses T1, 5-hydroxytryptamine receptor 6. The experiment is described as follows: Antagonist activity at human 5HT6 receptor expressed in COS7 cells assessed as inhibition of serotonin-induced cAMP accumulation by HTRF assay. It counts as functional, cell-based, COS-7. Summed up:
(§1)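 COS-7 cells were transfected with wild-type or mutant receptor cDNA and seeded at 100000 cells/well. At 24 h post-transfection, cells were stimulated for 10 min at 37 °C with eight concentrations of test ligand plus 100 μM 5-HT. cAMP was read by HTRF. Three independent experiments in triplicate, mean ± SEM.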
In general terms: Changes in cAMP serve as a functional read-out for many G protein-coupled receptors.

The target is the same in experiment [4]. The experiment is described as follows: Agonist activity at human 5HT6 receptor expressed in COS7 cells assessed as stimulation of cAMP accumulation by HTRF assay. The following applies: COS-7. It counts as functional, cell-based. The essentials:
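COS-7 cells transfected with human 5-HT6R cDNA, seeded 100000 cells/well, stimulated 24 h post-transfection for 10 min at 37 °C with each tested compound without 5-HT (agonist mode). cAMP quantified by HTRF; activity expressed as percentage of maximal effect obtained with serotonin alone. Three independent experiments in triplicate.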

Experiment [5] has as its target 5-hydroxytryptamine receptor 6 (Mus musculus, UniProt Q9R1C8). The experiment is described as follows: Antagonist activity at mouse wild type 5HT6 receptor expressed in COS7 cells assessed as inhibition of serotonin-induced cAMP accumulation by HTRF assay. It counts as functional, cell-based, COS-7. Summed up: as §1
The target in experiment [6] is 5-hydroxytryptamine receptor 6 (Mus musculus, UniProt Q9R1C8, C110A). Kind of experiment: Antagonist activity at mouse 5HT6 receptor C3.36A mutant expressed in COS7 cells assessed as inhibition of serotonin-induced cAMP accumulation by HTRF assay. It counts as functional, cell-based, COS-7. Summed up: as §1
The target in experiment [7] is 5-hydroxytryptamine receptor 6 (Mus musculus, UniProt Q9R1C8, W283A). Kind of experiment: Antagonist activity at mouse 5HT6 receptor W6.48A mutant expressed in COS7 cells assessed as inhibition of serotonin-induced cAMP accumulation by HTRF assay. It counts as functional, cell-based, COS-7. The essentials: (§2)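 COS-7 cells were transfected with wild-type or mutant receptor cDNA and seeded at 100000 cells/well. At 24 h post-transfection, cells were stimulated for 10 min at 37 °C with eight concentrations of test ligand plus 100 μM 5-HT. cAMP was read by HTRF. […] Three independent experiments in triplicate, mean ± SEM.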

Experiment [8] deals with 5-hydroxytryptamine receptor 6 (Mus musculus, UniProt Q9R1C8, F287A). The experiment is described as follows: Antagonist activity at mouse 5HT6 receptor F6.52A mutant expressed in COS7 cells assessed as inhibition of serotonin-induced cAMP accumulation by HTRF assay. It counts as functional, cell-based, COS-7. The essentials: as §2
A short description of experiment [9]: Antagonist activity at mouse 5HT6 receptor N6.55A mutant expressed in COS7 cells assessed as inhibition of serotonin-induced cAMP accumulation by HTRF assay. It counts as functional, cell-based. To be noted: cos-7. Summed up:
as §2

T1 sequence (P50406 whole entry): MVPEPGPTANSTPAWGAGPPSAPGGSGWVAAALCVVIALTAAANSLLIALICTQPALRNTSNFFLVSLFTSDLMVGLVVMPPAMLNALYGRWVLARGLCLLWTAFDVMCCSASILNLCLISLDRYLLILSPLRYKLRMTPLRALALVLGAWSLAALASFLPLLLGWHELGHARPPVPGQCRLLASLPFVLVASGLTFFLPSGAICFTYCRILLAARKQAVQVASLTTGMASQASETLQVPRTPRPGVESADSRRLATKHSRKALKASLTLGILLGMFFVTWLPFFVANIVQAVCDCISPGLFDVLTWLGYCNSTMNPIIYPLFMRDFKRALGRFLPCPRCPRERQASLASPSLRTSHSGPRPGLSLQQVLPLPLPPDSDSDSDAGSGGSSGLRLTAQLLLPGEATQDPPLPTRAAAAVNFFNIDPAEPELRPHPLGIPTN
Sequence of 5-hydroxytryptamine receptor 7 (P34969 whole entry): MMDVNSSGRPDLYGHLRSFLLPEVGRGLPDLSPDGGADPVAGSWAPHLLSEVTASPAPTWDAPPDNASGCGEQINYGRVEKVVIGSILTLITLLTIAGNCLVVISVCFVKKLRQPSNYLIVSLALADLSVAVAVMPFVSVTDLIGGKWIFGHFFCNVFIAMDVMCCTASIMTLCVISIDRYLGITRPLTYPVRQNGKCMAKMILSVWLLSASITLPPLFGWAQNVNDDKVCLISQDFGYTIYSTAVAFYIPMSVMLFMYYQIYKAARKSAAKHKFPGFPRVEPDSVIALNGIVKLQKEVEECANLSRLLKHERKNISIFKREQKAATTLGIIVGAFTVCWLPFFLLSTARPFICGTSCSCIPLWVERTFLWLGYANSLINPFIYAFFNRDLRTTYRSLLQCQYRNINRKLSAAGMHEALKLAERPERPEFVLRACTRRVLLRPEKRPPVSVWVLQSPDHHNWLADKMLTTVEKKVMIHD
Sequence of 5-hydroxytryptamine receptor 6 (Mus musculus, UniProt Q9R1C8, W283A) (Q9R1C8 whole entry W283A): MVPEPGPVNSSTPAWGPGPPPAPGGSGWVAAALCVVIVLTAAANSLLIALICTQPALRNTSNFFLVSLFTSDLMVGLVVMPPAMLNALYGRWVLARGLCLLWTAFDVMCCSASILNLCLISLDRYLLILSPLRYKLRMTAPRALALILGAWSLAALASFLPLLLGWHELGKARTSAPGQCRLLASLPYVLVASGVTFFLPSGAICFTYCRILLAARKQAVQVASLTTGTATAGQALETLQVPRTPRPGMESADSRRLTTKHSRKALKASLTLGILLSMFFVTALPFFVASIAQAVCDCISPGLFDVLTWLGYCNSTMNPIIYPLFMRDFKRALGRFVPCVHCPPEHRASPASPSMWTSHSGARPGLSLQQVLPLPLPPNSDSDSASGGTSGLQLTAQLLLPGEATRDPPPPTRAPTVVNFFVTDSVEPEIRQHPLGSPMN
Sequence of 5-hydroxytryptamine receptor 6 (Mus musculus, UniProt Q9R1C8) (Q9R1C8 whole entry): as the sequence (Q9R1C8 whole entry W283A) above, with A283W counted along it
Sequence of 5-hydroxytryptamine receptor 6 (Mus musculus, UniProt Q9R1C8, C110A) (Q9R1C8 whole entry C110A): as the sequence (Q9R1C8 whole entry W283A) above, with C110A, A283W counted along it
Sequence of 5-hydroxytryptamine receptor 6 (Mus musculus, UniProt Q9R1C8, F287A) (Q9R1C8 whole entry F287A): as the sequence (Q9R1C8 whole entry W283A) above, with A283W, F287A counted along it

One may read the Ki as a dissociation constant, usually derived from enzyme kinetics or from competition with a known ligand. Regarding `CN1CCN(c2cccc3[nH]c(C(=O)c4ccc5ccccc5c4)nc23)CC1`, the Ki in [1] is over 1000 nM; in [2], over 500 nM.

With `CN1CCN(c2ccc3[nH]c(Cc4cccc5ccccc45)nc3c2)CC1`, the Ki in experiment [1] was over 1000 nM; in experiment [2], over 500 nM.

With `c1ccc(Cc2nc3c(N4CCNCC4)cccc3[nH]2)cc1`, the inhibition constant Ki was 58 nM in experiment [1], over 500 nM in experiment [2] and 31 nM in experiment [3]. In addition, in [4], the result was inactive.

For the compound `COc1ccc(NS(=O)(=O)c2ccc(I)cc2)cc1N1CCN(C)CC1`, the Ki in [5] is 0.75 nM; in experiment [6], 54 nM; in [7], 0.32 nM; in [8] it was 114 nM; in experiment [9] it was 27 nM.

Take `CN1CCN(c2ccc3[nH]c(Cc4ccccc4)nc3c2)CC1`: the inhibitory constant (Ki) in experiment [1] was over 1000 nM; in [2], over 500 nM.

On to `CN1CCN(c2ccc3[nH]c(C(=O)c4cccc5ccccc45)nc3c2)CC1`, for which the Ki in experiment [1] was over 1000 nM; in experiment [2] it was over 500 nM.

Turning to `CN1CCN(c2cccc3[nH]c(Cc4ccccc4)nc23)CC1`, the Ki was 66.8 nM in experiment [1], over 500 nM in experiment [2] and 16 nM in [3]. Besides, the result in [4] was inactive.

`O=C(c1nc2c(N3CCNCC3)cccc2[nH]1)c1cccc2ccccc12`: the Ki is 13 nM in experiment [1], over 500 nM in experiment [2] and 15 nM in experiment [3]. The outcome in experiment [4] was inactive.

For the compound `CN1CCN(c2cccc3[nH]c(Cc4cccc5ccccc45)nc23)CC1`, the inhibitory constant (Ki) in experiment [1] is 36.2 nM; in experiment [2] it was over 500 nM; in [3], 27 nM. The outcome in experiment [4] was inactive.

In the case of `CN1CCN(c2ccc3[nH]c(C(=O)c4ccc5ccccc5c4)nc3c2)CC1`, the inhibition constant Ki in experiment [1] was over 1000 nM; in experiment [2], over 500 nM.

On to `O=C(c1ccc2ccccc2c1)c1nc2cc(N3CCNCC3)ccc2[nH]1`, for which the results for the Ki in [1] and in [2] were over 1000 nM and over 500 nM, respectively.

`c1ccc2c(Cc3nc4ccc(N5CCNCC5)cc4[nH]3)cccc2c1`: the Ki in experiment [1] was over 1000 nM; in experiment [2], over 500 nM.

In the case of `c1ccc2c(Cc3nc4c(N5CCNCC5)cccc4[nH]3)cccc2c1`, the inhibitory constant (Ki) in experiment [1] was 16 nM; in experiment [2], over 500 nM; in [3], 16 nM. In addition, the outcome in [4] was inactive.

As to `CN1CCN(c2cccc3[nH]c(C(=O)c4cccc5ccccc45)nc23)CC1`, in experiment [2], the inhibitory constant (Ki) was over 500 nM.

Consider `CN1CCN(c2ccc3[nH]c(C(=O)c4ccccc4)nc3c2)CC1`, for which the inhibition constant (Ki) is over 1000 nM in [1] and over 500 nM in experiment [2].

With `c1ccc2cc(Cc3nc4ccc(N5CCNCC5)cc4[nH]3)ccc2c1`, the inhibition constant Ki in [1] was over 1000 nM; in experiment [2], over 500 nM.

`CN1CCN(c2cccc3[nH]cnc23)CC1` registered a Ki in experiment [1] of over 1000 nM.

For the compound `O=C(c1ccccc1)c1nc2c(N3CCNCC3)cccc2[nH]1`, the Ki in experiment [1] is over 1000 nM; in experiment [2] it was over 500 nM.

For `CN1CCN(c2cccc3[nH]c(C(=O)c4ccccc4)nc23)CC1`, the Ki in [1] was over 1000 nM; in experiment [2] it was over 500 nM.

Regarding `CN1CCN(c2ccc3[nH]c(Cc4ccc5ccccc5c4)nc3c2)CC1`, the Ki is over 1000 nM in experiment [1] and over 500 nM in experiment [2].

Consider `c1ccc(Cc2nc3cc(N4CCNCC4)ccc3[nH]2)cc1`, for which the Ki in experiment [1] was over 1000 nM; in experiment [2], over 500 nM.
